Legend:
A549 = experiment: Cytotoxicity against human A549 cells after 48 hrs by SRB assay; format: functional, cell-based; settings: Homo sapiens, A549, 48 h; for GI50: read-out: GI50
Outline: (§1)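 Cells grown in RPMI 1640 with 10% FBS and penicillin/streptomycin at 37 °C and 5% CO₂, trypsinized, then seeded at 5 × 10³/well. After 18 h drug-free attachment, samples in DMSO/EtOH/PBS (0.5:0.5:99) were added for 48 h continuous exposure. Cells were fixed with cold TCA (1 h, 4 °C) and stained with SRB (10 min). Tris-solubilized stain read at 490 nm. Triplicate wells, mean ± SD; GI₅₀ derived.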

PANC-1 = experiment: Cytotoxicity against human PANC1 cells after 48 hrs by SRB assay; format: functional; settings: PANC-1, 48 h; for CC50: read-out: LC50 (the source's name); outline: as §1
HT-29 = experiment: Cytotoxicity against human HT29 cells after 48 hrs by SRB assay; format: functional, cell-based; settings: Homo sapiens, HT-29, 48 h; for CC50: read-out: LC50 (the source's name); outline: as §1
LNCaP = experiment: Cytotoxicity against human LNcaP cells after 48 hrs by SRB assay; format: functional; settings: for CC50: read-out: LC50 (the source's name); outline: as §1
SK-MEL-28 = experiment: Cytotoxicity against human SK-MEL-28 cells after 48 hrs by SRB assay; format: functional, cell-based; settings: Homo sapiens, SK-MEL-28, 48 h; for GI50: read-out: GI50; for CC50: read-out: LC50 (the source's name); outline: as §1
HeLa = experiment: Cytotoxicity against human HeLa cells after 48 hrs by SRB assay; format: functional; settings: for CC50: read-out: LC50 (the source's name); outline: as §1
[1] = Cytotoxicity against human IGROV cells after 48 hrs by SRB assay; format: functional; settings: for CC50: read-out: LC50 (the source's name); outline: as §1
DU-145 = experiment: Cytotoxicity against human DU145 cells after 48 hrs by SRB assay; format: functional, cell-based; settings: Homo sapiens, DU-145, 48 h; for GI50: read-out: GI50; for CC50: read-out: LC50 (the source's name); outline: as §1
[2] = Cytotoxicity against human IGROV-ET cells after 48 hrs by SRB assay; format: functional; settings: for CC50: read-out: LC50 (the source's name); outline: as §1
SK-BR-3 = experiment: Cytotoxicity against human SKBR3 cells after 48 hrs by SRB assay; format: functional; settings: SK-BR-3, 48 h; for GI50: read-out: GI50; for CC50: read-out: LC50 (the source's name); outline: as §1
LoVo [3] = experiment: Cytotoxicity against human LoVo cells after 48 hrs by SRB assay; format: functional; settings: for CC50: read-out: LC50 (the source's name)
LoVo [4] = experiment: Cytotoxicity against human doxorubicin resistant LoVo cells after 48 hrs by SRB assay; format: functional; settings: for CC50: read-out: LC50 (the source's name); outline: as §1
K562 = experiment: Cytotoxicity against human K562 cells after 48 hrs by SRB assay; format: functional; settings: K562, 48 h; for CC50: read-out: LC50 (the source's name); outline: as §1
[5] = Cytotoxicity against human HeLa-APL cells after 48 hrs by SRB assay; format: functional; outline: as §1

| Compound | LC50 (A549) [nM] | TGI (A549) [nM] | GI50 (A549) [nM] | CC50 (PANC-1) [nM] | GI50 (HT-29) [nM] | TGI (HT-29) [nM] | CC50 (HT-29) [nM] | GI50 (LNCaP) [nM] | TGI (LNCaP) [nM] | CC50 (LNCaP) [nM] | CC50 (SK-MEL-28) [nM] | GI50 (HeLa) [nM] | TGI (HeLa) [nM] | CC50 (HeLa) [nM] | CC50 [1] [nM] | TGI (DU-145) [nM] | GI50 (DU-145) [nM] | CC50 (DU-145) [nM] | GI50 ([2]; read-out: GI50) [nM] | CC50 [2] [nM] | other results |
| --- | --- | --- | --- | --- | --- | --- | --- | --- | --- | --- | --- | --- | --- | --- | --- | --- | --- | --- | --- | --- | --- |
| C/C=C1\NC(=O)[C@H](Cc2ccccc2)NC(=O)[C@@H](C(C)C)NC(=O)[C@@H]([C@H](C)CC)NC(=O)[C@H](NC(=O)[C@H](NC(=O)[C@H](CCCN)NC(=O)[C@H]2CCCN2C(=O)[C@H](NC(=O)[C@@H](NC(=O)[C@@H](NC(=O)[C@@H](CC2CCCCC2)NC(=O)CCCC(C)C)[C@@H](C)O)C(C)C)C(C)C)[C@H](C)CC)[C@H](C)OC(=O)[C@H](C(C)C)NC1=O | 1770 | 2180 | 1970 | 2440 | 2010 | 2310 | 2650 | 2980 | 3460 | 1720 | 1230 | 1300 | 1090 | 917 | 401 | 1200 | 1410 | 1030 | 1090 | 373 | TGI (SK-MEL-28): 1470 nM; GI50 (SK-MEL-28): 1730 nM; TGI [1]: 8320 nM; GI50 ([1]; read-out: GI50): 1270 nM; TGI [2]: 1230 nM; TGI (SK-BR-3): 862 nM; GI50 (SK-BR-3): 789 nM; CC50 (SK-BR-3): 4990 nM; GI50 (LoVo [3]): 2090 nM; TGI (LoVo [3]): 2130 nM; CC50 (LoVo [3]): 2180 nM; GI50 (LoVo [4]): 825 nM; TGI (LoVo [4]): 746 nM; CC50 (LoVo [4]): 247 nM; GI50 (K562): 2100 nM; TGI (K562): 3070 nM; CC50 (K562): 2340 nM; GI50 [5]: 1450 nM; LC50 (concentration giving 50% net cell kill) [5]: 1140 nM; TGI [5]: 1290 nM |
| C/C=C1\NC(=O)[C@H](Cc2ccccc2)NC(=O)[C@@H](C(C)C)NC(=O)[C@@H]([C@H](C)CC)NC(=O)[C@H](NC(=O)[C@H](NC(=O)[C@H](CCCN)NC(=O)[C@H]2CCCN2C(=O)[C@H](NC(=O)[C@H](CCCN)NC(=O)[C@@H](NC(=O)[C@H](NC(=O)CCCC(C)C)C(C)C)[C@@H](C)O)C(C)C)[C@H](C)CC)[C@H](C)OC(=O)[C@H](C(C)C)NC1=O | 1810 | 3670 | 2920 | 2290 | 4610 | 4910 | 2350 | 1760 | 2730 | 1390 | 1290 | 1280 | 1070 | 898 | 758 | 1330 | 1230 | 1440 | 1350 | 638 | GI50 (PANC-1): 1730 nM; TGI (PANC-1): 2080 nM; TGI (SK-MEL-28): 1410 nM; GI50 (SK-MEL-28): 1520 nM; TGI [2]: 1340 nM; TGI (SK-BR-3): 5240 nM; GI50 (SK-BR-3): 4460 nM; CC50 (SK-BR-3): 1050 nM; GI50 (LoVo [3]): 3610 nM; TGI (LoVo [3]): 4540 nM; CC50 (LoVo [3]): 3900 nM; GI50 (LoVo [4]): 7590 nM; TGI (LoVo [4]): 7660 nM; CC50 (LoVo [4]): 3710 nM; GI50 (K562): 218 nM; TGI (K562): 950 nM; CC50 (K562): 1910 nM; GI50 [5]: 1110 nM; LC50 (concentration giving 50% net cell kill) [5]: 1270 nM; TGI [5]: 1190 nM |
| C/C=C1\NC(=O)[C@H](Cc2ccccc2)NC(=O)[C@@H](C(C)C)NC(=O)[C@@H]([C@H](C)CC)NC(=O)[C@H](NC(=O)[C@H](NC(=O)[C@H](CCCNC(=O)C(F)(F)F)NC(=O)[C@H]2CCCN2C(=O)[C@H](NC(=O)[C@@H](NC(=O)[C@@H](NC(=O)[C@H](NC(=O)CC[C@@H](C)CC)C(C)C)[C@@H](C)OC(=O)C(F)(F)F)C(C)C)C(C)C)[C@H](C)CC)[C@H](C)OC(=O)[C@H](C(C)C)NC1=O | 1180 | 1200 | 1230 | 1570 | 329 | 355 | 381 | 1140 | 1720 | 1330 | 1140 | 656 | 597 | 543 | 281 | 1170 | 1460 | 931 | 770 | 2480 | GI50 [1]: 397 nM; GI50 ([1]; read-out: GI50): 373 nM; GI50 [2]: 911 nM; TGI (SK-BR-3): 322 nM; GI50 (SK-BR-3): 331 nM; CC50 (SK-BR-3): 313 nM; GI50 (LoVo [3]): 276 nM; TGI (LoVo [3]): 284 nM; CC50 (LoVo [3]): 294 nM; GI50 (LoVo [4]): 363 nM; TGI (LoVo [4]): 396 nM; CC50 (LoVo [4]): 1130 nM; CC50 (K562): 1710 nM; GI50 [5]: 849 nM; LC50 (concentration giving 50% net cell kill) [5]: 679 nM; TGI [5]: 778 nM |

Reference: ChEMBL document CHEMBL1156597, “Structure-activity relationship of kahalalide F synthetic analogues” (J Med Chem, 2008)
